Test results as given in ChEMBL document CHEMBL2086326, “Biological activity evaluation and structure-activity relationships analysis of ferulic acid and caffeic acid derivatives for anticancer” (Bioorg Med Chem Lett, 2012).
pIC50: −log10 of the molar value.

Columns and labels:
Assay type in all cases: functional, cell-based
A549 = assay: Cytotoxicity against human A549 cells after 72 hrs by alamar blue assay; conditions: A549, 72 h
Summary of the method: (§1)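 Cells seeded at 800–1000 per well (20–25 cells/µL) and left overnight to attach. Compounds were diluted serially from 10 mM DMSO stocks and tested at 8 final concentrations, 50 to 0.39 µM, in triplicate for 72 h. Vehicle control was 0.5% DMSO. Alamar blue was added to 10% final and fluorescence read after 4 h (ex 530, em 560 nm). Viability was expressed as percent of vehicle, and IC50 taken as 50% kill versus control.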

NCI-H157 = assay: Cytotoxicity against human NCI-H157 cells after 72 hrs by alamar blue assay; conditions: NCI-H157, 72 h; summary of the method: as §1
NCI-H460 = assay: Cytotoxicity against human H460 cells after 72 hrs by alamar blue assay; conditions: NCI-H460, 72 h; summary of the method: as §1
NCI-H1792 = assay: Cytotoxicity against human NCI-H1792 cells after 72 hrs by alamar blue assay; conditions: NCI-H1792, 72 h; summary of the method: as §1
[1] = Cytotoxicity against human H266 cells after 72 hrs by alamar blue assay; conditions: H266, 72 h; summary of the method: as §1
HOP-62 = assay: Cytotoxicity against human HOP62 cells after 72 hrs by alamar blue assay; conditions: HOP-62, 72 h; summary of the method: as §1
NCI-H1299 = assay: Cytotoxicity against human NCI-H1299 cells after 72 hrs by alamar blue assay; conditions: NCI-H1299, 72 h; summary of the method: as §1
[2] = Cytotoxicity against human 292G cells after 72 hrs by alamar blue assay; summary of the method: as §1
Calu-1 = assay: Cytotoxicity against human Calu1 cells after 72 hrs by alamar blue assay; conditions: Calu-1, 72 h; summary of the method: as §1
LOX IMVI = assay: Cytotoxicity against human LOXIMVI cells after 72 hrs by alamar blue assay; summary of the method: as §1
M14 = assay: Cytotoxicity against human M14 cells after 72 hrs by alamar blue assay; conditions: M14, 72 h; summary of the method: as §1
HeLa = assay: Cytotoxicity against human HeLa cells after 72 hrs by alamar blue assay; summary of the method: as §1
[3] = Cytotoxicity against human M4E cells after 72 hrs by alamar blue assay; summary of the method: as §1
[4] = Cytotoxicity against human SKBR cells after 72 hrs by alamar blue assay; summary of the method: as §1

Row | SMILES | pIC50 (A549) | pIC50 (NCI-H157) | pIC50 (NCI-H460) | pIC50 (NCI-H1792) | pIC50 [1] | pIC50 (HOP-62) | pIC50 (NCI-H1299) | pIC50 [2] | pIC50 (Calu-1) | pIC50 (LOX IMVI) | pIC50 (M14) | pIC50 (HeLa) | pIC50 [3] | pIC50 [4]
1 | COc1cc(/C=C/C(=O)OCCC(C)C)ccc1O [ISOPENTYL FERULATE] | 4.36 | 4.40 | 4.35 | 4.42 | 4.32 | 4.51 | 4.50 | 4.32 | 4.49 | 4.32 | 4.34 | < 4.30 | 4.52 | 4.38
2 | COc1cc(/C=C/C(=O)OCCCO[N+](=O)[O-])ccc1O | 4.88 | 4.69 | 4.54 | 4.55 | 4.36 | 4.71 | 4.55 | 4.40 | < 4.30 | 4.53 | 4.37 | 5.17 | 4.74 | 4.76
3 | O=C(/C=C/c1ccc(O)c(O)c1)OCCCCO[N+](=O)[O-] | 4.65 | 5.28 | 5.45 | 4.81 | 4.63 | 5.00 | 5.50 | 4.78 | 4.66 | < 4.30 | 4.70 | 5.65 | 4.76 | 5.34
4 | COc1cc(/C=C/C(=O)OC/C=C/CO[N+](=O)[O-])ccc1O | 5.23 | 5.37 | 5.30 | 5.31 | 5.01 | 5.29 | 5.63 | 4.66 | 5.61 | 5.63 | 5.41 | 6.00 | 5.03 | 5.19
5 | COc1cc(/C=C/C(=O)OCC(C)C)ccc1O | 4.46 | 4.55 | < 4.30 | < 4.30 | 4.45 | < 4.30 | 4.42 | < 4.30 | < 4.30 | < 4.30 | < 4.30 | 4.54 | < 4.30 | 4.35
6 | COc1cc(/C=C/C(=O)OC(C)CCOc2no[n+]([O-])c2S(=O)(=O)c2ccccc2)ccc1O (stereo not given) | 6.38 | 6.39 | 6.38 | 6.40 | 6.37 | 6.38 | 6.39 | 5.75 | 6.35 | 6.39 | 6.39 | 6.40 | 5.93 | 6.40
7 | COc1cc(/C=C/C(=O)OCCCCO[N+](=O)[O-])ccc1OCCCCO[N+](=O)[O-] | < 4.30 | < 4.30 | < 4.30 | < 4.30 | < 4.30 | < 4.30 | < 4.30 | < 4.30 | < 4.30 | < 4.30 | < 4.30 | 6.13 | < 4.30 | < 4.30
8 | COc1cc(/C=C/C(=O)OCCOCCOc2no[n+]([O-])c2S(=O)(=O)c2ccccc2)ccc1O | 6.39 | 6.36 | 6.37 | 5.97 | 6.38 | 6.32 | 6.31 | 5.54 | 6.35 | 6.38 | 6.39 | 6.37 | 5.95 | 6.39
9 | COc1cc(/C=C/C(=O)OCCCCCCO[N+](=O)[O-])ccc1OCCCCCCO[N+](=O)[O-] | < 4.30 | < 4.30 | < 4.30 | < 4.30 | < 4.30 | < 4.30 | < 4.30 | < 4.30 | 4.56 | < 4.30 | < 4.30 | < 4.30 | < 4.30 | < 4.30
10 | COc1cc(/C=C/C(=O)OCCCO[N+](=O)[O-])ccc1OCCCO[N+](=O)[O-] | 4.80 | < 4.30 | < 4.30 | < 4.30 | < 4.30 | < 4.30 | < 4.30 | < 4.30 | 5.85 | < 4.30 | < 4.30 | 5.44 | < 4.30 | < 4.30
11 | CCCCCOC(=O)/C=C/c1ccc(O)c(OC)c1 | < 4.30 | < 4.30 | < 4.30 | < 4.30 | < 4.30 | < 4.30 | < 4.30 | < 4.30 | < 4.30 | < 4.30 | < 4.30 | < 4.30 | < 4.30 | < 4.30
12 | COc1cc(/C=C/C(=O)OCCCCOc2no[n+]([O-])c2S(=O)(=O)c2ccccc2)ccc1O | 6.40 | 6.38 | 6.35 | 6.38 | 6.40 | 6.39 | 6.38 | 5.71 | 6.39 | 6.36 | 6.40 | 6.34 | 6.08 | 6.38
13 | O=C(/C=C/c1ccc(O)c(O)c1)OC/C=C/CO[N+](=O)[O-] | 6.40 | 5.87 | 5.54 | 6.39 | 4.99 | 5.33 | 6.39 | 5.10 | 6.38 | 6.37 | 5.83 | 6.40 | 5.37 | 6.39
14 | CCCCOC(=O)/C=C/c1ccc(O)c(OC)c1 | 5.08 | 5.04 | 4.71 | 4.82 | 4.74 | 4.83 | 5.08 | 4.64 | 4.76 | 4.71 | 4.74 | 4.99 | 4.82 | 4.88
15 | CC(C)OC(=O)/C=C/c1ccc(O)c(O)c1 | < 4.30 | 4.96 | 4.98 | < 4.30 | < 4.30 | < 4.30 | 4.51 | < 4.30 | < 4.30 | < 4.30 | < 4.30 | 5.02 | < 4.30 | 4.50
